# Data taken from article PMC3846926 (Neuropharmacology, 2010).
# Entries after “also recorded” stand apart in the source; their conditions may differ.
# Key:
# [1] = system: ASIC currents in cultured hippocampal neurons; experiment: ASIC currents in primary cultured hippocampal neurons, whole-cell voltage clamp; format: cell-based, mouse; conditions: for Inhibition (potency), grade in words: diarylamidines of Table 1, cultured hippocampal neurons; for effect on rates of desensitization of ASIC currents: sub-maximal concentrations
# [2] = system: ENaC; conditions: read-out: IC50 on ENaC; very weak inhibition; ref Ugawa et al., 2007; cited from earlier work
# [3] = system: ASIC current; conditions: Wu et al., 2004, cited from earlier work
# [4] = system: ENaC channels expressed in oocytes; experiment: ENaC current in Xenopus oocytes, two-electrode voltage clamp; format: cell-based; conditions: 100 µM; for effect on ENaC activities: oocytes; for relative current of ENaC with compound: relative to control without diarylamidine, holding -70 mV
# How it was run: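 Defolliculated (collagenase, 60–120 min) stage V–VI Xenopus laevis oocytes were injected with 1 ng ENaC α/β/γ cRNA and kept 3 days at 19 °C in low-Na+ ringer. Two-electrode voltage clamp at −70 mV, 22–26 °C, in ringer pH 7.4. Amiloride superfusion was replaced by amiloride-free solution, then test compound (100 µM) was applied without amiloride. Amiloride-sensitive current recorded at 1 kHz.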
# [5] = target: T1, homomeric ASIC3 (Rattus norvegicus, UniProt O35240); experiment: ASIC3 current in transfected CHO cells, patch clamp; format: cell-based; conditions: pH 6.5, read-out: inhibition of ASIC3 current
# T1 sequence (O35240 1-533): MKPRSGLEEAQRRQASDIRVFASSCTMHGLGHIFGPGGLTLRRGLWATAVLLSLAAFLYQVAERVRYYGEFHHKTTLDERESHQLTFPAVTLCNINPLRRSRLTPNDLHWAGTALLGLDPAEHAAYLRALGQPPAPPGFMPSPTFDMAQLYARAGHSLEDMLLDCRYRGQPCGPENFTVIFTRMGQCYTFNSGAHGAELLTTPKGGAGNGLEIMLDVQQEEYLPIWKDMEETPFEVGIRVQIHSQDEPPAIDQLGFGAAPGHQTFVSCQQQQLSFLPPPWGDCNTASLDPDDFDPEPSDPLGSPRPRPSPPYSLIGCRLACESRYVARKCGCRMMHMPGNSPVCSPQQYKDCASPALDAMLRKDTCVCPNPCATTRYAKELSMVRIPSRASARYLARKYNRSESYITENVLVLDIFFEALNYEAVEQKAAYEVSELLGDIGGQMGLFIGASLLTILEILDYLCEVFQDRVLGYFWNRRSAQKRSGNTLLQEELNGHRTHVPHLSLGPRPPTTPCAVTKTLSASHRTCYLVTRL
# How it was run: (§1)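 CHO cells in F12 with 10% fetal bovine serum, cotransfected at ~50% confluence with the individual ASIC subunit cDNA (1.8 µg) plus GFP DNA (0.2 µg) per dish. GFP-positive cells whole-cell patch-clamped 48–72 h after plating, held at −60 mV. Activating pH: 6.0 (ASIC1a, 1b), 5.0 (ASIC2a), 6.5 (ASIC3). Test compound perfused 2 min. Currents normalized to control; IC50 from logistic fit; mean ± S.E.M.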
# [6] = target: T2, homomeric ASIC2a (Rattus norvegicus, UniProt Q62962); experiment: ASIC2a current in transfected CHO cells, patch clamp; format: cell-based; conditions: pH 5, read-out: inhibition of ASIC2a current
# T2 sequence (Q62962 1-512): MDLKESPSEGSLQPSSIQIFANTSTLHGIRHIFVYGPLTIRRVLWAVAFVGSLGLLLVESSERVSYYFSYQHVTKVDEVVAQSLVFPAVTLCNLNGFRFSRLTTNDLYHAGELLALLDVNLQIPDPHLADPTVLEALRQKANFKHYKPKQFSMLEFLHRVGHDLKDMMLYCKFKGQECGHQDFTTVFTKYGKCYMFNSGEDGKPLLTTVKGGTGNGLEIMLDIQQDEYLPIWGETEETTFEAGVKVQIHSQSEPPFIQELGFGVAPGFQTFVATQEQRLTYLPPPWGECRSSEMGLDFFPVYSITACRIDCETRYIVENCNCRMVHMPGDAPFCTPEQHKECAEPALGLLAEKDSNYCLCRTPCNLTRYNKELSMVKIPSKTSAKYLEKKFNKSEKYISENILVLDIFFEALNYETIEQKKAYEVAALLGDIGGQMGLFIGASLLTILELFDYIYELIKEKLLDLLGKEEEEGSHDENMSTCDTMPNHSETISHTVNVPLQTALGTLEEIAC
# How it was run: as §1
# [7] = target: T3, ASIC1a (Rattus norvegicus, UniProt P55926); experiment: ASIC1a currents in oocytes; format: cell-based; conditions: 100 µM
# T3 sequence (P55926 1-526): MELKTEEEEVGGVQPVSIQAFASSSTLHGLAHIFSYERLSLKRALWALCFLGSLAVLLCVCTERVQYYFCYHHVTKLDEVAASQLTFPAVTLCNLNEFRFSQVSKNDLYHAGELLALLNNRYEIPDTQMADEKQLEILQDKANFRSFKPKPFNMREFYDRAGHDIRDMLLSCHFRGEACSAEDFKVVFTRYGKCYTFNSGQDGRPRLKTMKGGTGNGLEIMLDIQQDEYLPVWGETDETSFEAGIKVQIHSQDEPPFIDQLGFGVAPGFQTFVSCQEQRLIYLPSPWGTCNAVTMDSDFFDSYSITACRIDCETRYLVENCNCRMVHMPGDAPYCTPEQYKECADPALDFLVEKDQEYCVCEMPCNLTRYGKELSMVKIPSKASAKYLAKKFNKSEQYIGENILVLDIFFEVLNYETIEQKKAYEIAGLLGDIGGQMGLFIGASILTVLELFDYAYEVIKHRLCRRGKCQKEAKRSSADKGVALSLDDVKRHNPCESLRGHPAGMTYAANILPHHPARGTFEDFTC
# [8] = system: cultured hippocampal neurons; format: cell-based, mouse; conditions: 10 µM, current clamp
# [9] = target: T4, homomeric ASIC1b (Rattus norvegicus, UniProt P55926); experiment: ASIC1b current in transfected CHO cells, patch clamp; format: cell-based; conditions: pH 6, read-out: inhibition of ASIC1b current
# T4 sequence (P55926 1-559 isoform P55926-3): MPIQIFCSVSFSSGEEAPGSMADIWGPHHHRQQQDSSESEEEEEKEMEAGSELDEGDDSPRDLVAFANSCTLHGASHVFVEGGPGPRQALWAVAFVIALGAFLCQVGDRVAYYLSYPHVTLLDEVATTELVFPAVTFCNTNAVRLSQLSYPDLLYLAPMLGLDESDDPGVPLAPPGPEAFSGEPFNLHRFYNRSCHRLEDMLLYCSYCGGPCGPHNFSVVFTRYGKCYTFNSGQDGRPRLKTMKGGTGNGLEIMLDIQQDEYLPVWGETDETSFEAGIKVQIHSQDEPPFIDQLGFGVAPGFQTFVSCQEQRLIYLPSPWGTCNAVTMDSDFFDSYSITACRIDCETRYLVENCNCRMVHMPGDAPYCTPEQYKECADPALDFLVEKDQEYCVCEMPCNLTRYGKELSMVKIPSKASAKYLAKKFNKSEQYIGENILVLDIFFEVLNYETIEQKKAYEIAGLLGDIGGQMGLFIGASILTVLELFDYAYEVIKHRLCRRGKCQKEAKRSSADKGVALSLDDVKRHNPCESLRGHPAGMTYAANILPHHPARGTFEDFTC
# How it was run: as §1
# [10] = target: T5, homomeric ASIC1a (Rattus norvegicus, UniProt P55926); experiment: ASIC1a current in transfected CHO cells, patch clamp; format: cell-based
# T5 sequence (P55926 1-526): T3 sequence (P55926 1-526)
# How it was run: as §1
# [11] = 200 µM, cultured hippocampal neurons
structure (smiles),measurement,setting,value
Cc1ccc(C(=O)Nc2ccc(S(=O)(=O)O)c3cc(S(=O)(=O)O)cc(S(=O)(=O)O)c23)cc1NC(=O)c1cccc(NC(=O)Nc2cccc(C(=O)Nc3cc(C(=O)Nc4ccc(S(=O)(=O)O)c5cc(S(=O)(=O)O)cc(S(=O)(=O)O)c45)ccc3C)c2)c1 [suramin],effect on ASIC currents,"[1]; 500 µM, cultured hippocampal neurons",failed to inhibit
N=C(N)c1ccc2cc(OC(=O)c3ccc(N=C(N)N)cc3)ccc2c1 [Nafamostat],IC50,[2],~1 mM
N=C(N)NC(=O)c1nc(Cl)c(N)nc1N [Amiloride],IC50,"[3]; read-out: IC50 on ASIC current, ref Waldmann et al., 1997",10 to 20 µM
same,concentration required to completely block the neuronal ASIC currents,"[3]; ref Baron et al., 2002",200 to 500 µM
same,effect on desensitization of ASIC current,[1]; amiloride 80 µM co-applied with pH 5.8,did not accelerate; also recorded: little effect
same,desensitization time constant of ASIC currents,"[1]; amiloride 80 µM co-applied with pH 5.8, control 0.83 ± 0.15 s",0.72 ± 0.14 s
N=C(N)c1ccc(/C=C/c2ccc(C(=N)N)cc2O)cc1 [Hydroxystilbamidine],effect on ENaC activities,[4]; listed as HSB,did not inhibit
same,relative current of ENaC with compound,[4],1.02 ± 0.04
same,IC50,[1],1500 nM
same,"Inhibition (potency), grade in words",[1],Strong inhibition
same,effect on rates of desensitization of ASIC currents,[1],did not have marked effects
CC1(C)[C@@H](OC(=O)CCC(=O)O)CC[C@]2(C)[C@H]3C(=O)C=C4[C@@H]5C[C@@](C)(C(=O)O)CC[C@]5(C)CC[C@@]4(C)[C@]3(C)CC[C@@H]12 [Carbenoxolone],effect on ASIC currents,[1]; [11],failed to inhibit; also recorded: did not inhibit
O=C(Nc1cccc(C2=NCCN2)c1)Nc1cccc(C2=NCCN2)c1 [Imidocarb],inhibition of ASIC currents,[1]; [11],Inhibit 42 ± 7% at 200 µM
Cn1cc(NC(=O)c2cc(NC(=O)CN=C(N)N)cn2C)cc1C(=O)NCCC(=N)N [Netropsin],effect on ASIC currents,"[1]; 100 µM, cultured hippocampal neurons",did not inhibit
same,effect on ASIC currents,[1]; concentration not given,without effect; also recorded: failed to inhibit
N=C(N)c1ccc(/N=N/Nc2ccc(C(=N)N)cc2)cc1 [Diminazene],inhibition at 3 µM,[5],74 ± 0.6%
same,inhibition at 3 µM,[6],51 ± 6.1%
same,block of ASIC1a currents in oocytes,[7],almost completely
same,effect on low pH-induced depolarization and excitation,[8],dramatically attenuated; also recorded: markedly attenuated
same,effect on ENaC activities,[4],did not inhibit; also recorded: ineffective
same,relative current of ENaC with compound,[4],1.11 ± 0.05
same,inhibition at 3 µM,[9],92 ± 0.5%
same,IC50,[10],~3 µM
same,inhibition at 3 µM,"[10]; CHO, pH 6, read-out: inhibition of ASIC1a current",39 ± 3.8%
same,desensitization time constant of ASIC currents,"[1]; 1 µM by perfusion, control 1.7 ± 0.2 s",0.4 ± 0.1 s
same,"Inhibition (potency), grade in words",[1],Strong inhibition
same,desensitization time constant of ASIC currents,"[1]; diminazene 3 µM co-applied with pH 5.8, control 1.6 ± 0.3 s",0.4 ± 0.1 s
"N=C(N)c1ccc(-c2cc3ccc(C(=N)N)cc3[nH]2)cc1 [DAPI, 4′,6-diamidino-2-phenylindole]",block of ASIC1a currents in oocytes,[7],almost completely
same,effect on ENaC activities,[4],did not inhibit; also recorded: ineffective
same,relative current of ENaC with compound,[4],0.98 ± 0.04
same,"Inhibition (potency), grade in words",[1],Strong inhibition
same,effect on rates of desensitization of ASIC currents,[1],did not have marked effects
N=C(N)c1ccc(OCCCCCOc2ccc(C(=N)N)cc2)cc1 [Pentamidine],block of ASIC1a currents in oocytes,[7],77%
same,effect on ENaC activities,[4],did not inhibit; also recorded: ineffective
same,relative current of ENaC with compound,[4],1.02 ± 0.03
same,"Inhibition (potency), grade in words",[1],Inhibition
same,effect on rates of desensitization of ASIC currents,[1],did not have marked effects
